Laboratory results published in ChEMBL document CHEMBL1134834, “Quinoxalinylethylpyridylthioureas (QXPTs) as potent non-nucleoside HIV-1 reverse transcriptase (RT) inhibitors. Further SAR studies and identification of a novel orally bioavailable hydrazine-based antiviral agent” (J Med Chem, 2001).

How the values were obtained:
[1] = target: Human immunodeficiency virus type 1 reverse transcriptase (Human immunodeficiency virus 1, UniProt Q72547, Y181I); assay: Inhibition of HIV-1 Mutant HIV-1 RT enzymes containing the single amino acid substitution Y181I
[2] = target: T1, Human immunodeficiency virus type 1 reverse transcriptase (Human immunodeficiency virus 1, UniProt Q72547); assay: Inhibition of HIV-1 Mutant HIV-1 RT enzymes containing the single amino acid substitution […]
[3] = target: Human immunodeficiency virus type 1 reverse transcriptase (Human immunodeficiency virus 1, UniProt Q72547, K103N); assay: Inhibition of HIV-1 Mutant HIV-1 RT enzymes containing the single amino acid substitution K103N
[4] = target: Human immunodeficiency virus type 1 reverse transcriptase (Human immunodeficiency virus 1, UniProt Q72547, V106A); assay: Inhibition of HIV-1 Mutant HIV-1 RT enzymes containing the single amino acid substitution V106A
[5] = target: T1, Human immunodeficiency virus type 1 reverse transcriptase; assay: Inhibition of HIV-1 wild-type RT
[6] = target: Human immunodeficiency virus type 1 reverse transcriptase (Human immunodeficiency virus 1, UniProt Q72547, Y188L); assay: Inhibition of HIV-1 Mutant HIV-1 RT enzymes containing the single amino acid substitution Y188L
[7] = system: CEM-SS; assay: Concentration which produces a 50% survival of HIV-1 infected cells relative to uninfected control CEM-SS cells (in vitro anti-HIV activity); type: functional, cell-based; settings: Homo sapiens
Method in brief: (§1)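 CEM-SS T4 lymphocytes infected with wild-type HIV-1. Protection from virus-induced cell death is scored against an AZT-treated positive control run under identical conditions. […] SI = IC50/EC50.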

[8] = Selectivity index (IC50/EC50) was determined in C8166 cells; type: functional
[9] = system: Daudi; assay: Cytotoxicity on Daudi Human(DH) cell line (O.D.=0.129+/-0.018); type: functional; settings: read-out: TC50 (the source's name)
[10] = system: C8166; assay: Antiviral activity alone against HIV-IIIB in C8166 cells; type: functional, cell-based; settings: Homo sapiens
Method in brief: (§2)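 C8166 CD4+ T-cell line (HTLV-I genome, only tat expressed) acutely infected with lymphocytotropic HIV-1 IIIB. […] Read-out is HIV-p24 antigen in supernatants. AZT positive control was run at the same time. SI = IC50/EC50.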

[11] = system: C8166; assay: Synergistic antiviral activity of AZT (DDI) with the compound, against HIV-IIIB in C8166 cells; type: functional, cell-based; settings: Homo sapiens
Method in brief: (§3)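 C8166 cells infected with HIV-IIIB and treated with compound combined with AZT (or DDI). Combination index calculated by the Chou-Talalay multiple drug effect analysis under both mutually exclusive and mutually nonexclusive assumptions.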

[12] = species: Mus musculus; assay: Cytotoxicity on NSO murine cell line (O.D.=0.125+/-0.015); type: functional; settings: read-out: TC50 (the source's name)
[13] = system: Human immunodeficiency virus 1; assay: Concentration which produces a 50% survival of HIV-1 infected cells relative to uninfected control C8166 cells; type: functional, organism-based; settings: Human immunodeficiency virus 1, C8166
[14] = Selectivity index (IC50/EC50) was determined in CEM-SS cells; type: functional
Method in brief: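 CEM-SS (T4 lymphocyte) cells infected with wild-type HIV-1 were scored for protection from virus-induced cell death. […] SI = IC50/EC50. An AZT-treated positive control was run in parallel under identical conditions.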

[15] = system: NIH3T3; assay: Cytotoxicity on 3T3 fibroblasts (3T3F) murine cell line (O.D.=0.131+/-0.014); type: functional; settings: Mus musculus, read-out: TC50 (the source's name)
[16] = species: Homo sapiens; assay: Cytotoxicity on normal human lymphocytes(HL) (O.D.=0.114+/-0.01); type: functional; settings: read-out: TC50 (the source's name)
[17] = system: C8166; assay: (§4) Concentration which results in 50% survival of uninfected untreated control C8166 cells (cytotoxicity of the compound); type: functional, cell-based; settings: Homo sapiens
Method in brief: (§5)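 Toxicity in uninfected C8166 cells by MTT reduction to formazan, read spectrophotometrically.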

[18] = system: CEM-SS; assay: (§6) Concentration which results in 50% survival of uninfected untreated control CEM-SS cells (cytotoxicity of the compound); type: functional, cell-based; settings: Homo sapiens, read-out: IC50 (the source's name)
[19] = system: C8166; assay: Synergistic antiviral activity with AZT (DDI), against HIV-IIIB in C8166 cells; type: functional, cell-based; settings: Homo sapiens; method in brief: as §3
[20] = system: Daudi; assay: cytotoxicity on Daudi Human(DH) cell line (O.D.=0.129+/-0.018); type: functional; settings: read-out: TC50 (the source's name)
[21] = (§7) cytotoxicity on normal human lymphocytes(HL) (O.D.=0.114+/-0.01); type: functional; settings: read-out: TC50 (the source's name)
[22] = system: Murine cell line; assay: (§8) cytotoxicity on 3T3 fibroblasts (3T3F) murine cell line (O.D.=0.131+/-0.014); type: functional; settings: Mus musculus, read-out: TC50 (the source's name)
[23] = species: Mus musculus; assay: cytotoxicity on NSO murine cell line (O.D.=0.125+/-0.015); type: functional; settings: read-out: TC50 (the source's name)
[24] = system: C8166; assay: as §4; type: cell-based; settings: Homo sapiens; method in brief: as §5
[25] = system: CEM-SS; assay: as §6; type: cell-based; settings: Homo sapiens
[26] = Selectivity index was determined in C8166 cells; type: functional; method in brief: as §2
[27] = Selectivity index was determined in CEM-SS cells; type: functional; method in brief: as §1
[28] = system: NIH3T3; assay: Cytotoxicity against 3T3 fibroblasts (3T3F) murine cell line (O.D.=0.131+/-0.014); type: functional; settings: Mus musculus, read-out: TC50 (the source's name)
[29] = system: Mus musculus; assay: Volume distribution was determined after subcutaneous administration of a dose of 20 mg/kg in mice; type: ADME, organism-based; set-up: dose 20 mg/kg, route subcutaneous; settings: in vivo, sc
Method in brief: (§9)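 Mice dosed at 20 mg/kg, either subcutaneously or orally; plasma drug level measured by HPLC with an internal standard; n = 3 per point. Cmax and tmax read from the concentration-time curves. Clearance assumes complete subcutaneous absorption. Elimination t1/2, Vd and AUC derived from plasma curves. Relative oral bioavailability computed as oral AUC over subcutaneous AUC.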

[30] = Subcutaneous absorption was determined fter subcutaneous administration of a dose of 20 mg/kg in mice; type: ADME, organism-based; set-up: dose 20 mg/kg, route subcutaneous; settings: mouse, in vivo, sc; method in brief: as §9
[31] = Bioavailability was determined after subcutaneous administration of a dose of 20 mg/kg in mice; type: ADME, organism-based; settings: mouse, in vivo, po, in the assay text read “oral” for “subcutaneous”; method in brief: as §9
[32] = system: C8166; assay: Synergistic antiviral activity of AZT (DDI) with the compound, against HIV-IIIB in C8166 cells (combination index in association with DDI); type: functional, cell-based; settings: Homo sapiens; method in brief: as §3
[33] = Half life period was determined after oral administration in mice; type: ADME, organism-based; settings: mouse, in vivo; method in brief: as §9
[34] = Cytotoxicity against normal human lymphocytes(HL) (O.D.=0.114+/-0.01); type: functional; settings: read-out: TC50 (the source's name)
[35] = system: Mus musculus; assay: Area under curve was determined after oral administration in mice; type: ADME, organism-based; settings: in vivo; method in brief: as §9
[36] = system: NSO; assay: Cytotoxicity against NSO murine cell line (O.D.=0.125+/-0.015); type: functional; settings: Mus musculus, read-out: TC50 (the source's name)
[37] = Half life period was determined after subcutaneous administration of a dose of 20 mg/kg in mice; type: ADME, organism-based; set-up: dose 20 mg/kg, route subcutaneous; settings: mouse, in vivo, sc; method in brief: as §9
[38] = system: Daudi; assay: Cytotoxicity against Daudi Human(DH) cell line (O.D.=0.129+/-0.018); type: functional; settings: read-out: TC50 (the source's name)
[39] = system: C8166; assay: Synergistic antiviral activity with AZT (DDI), against HIV-IIIB in C8166 cells (combination index in association with DDI); type: functional, cell-based; settings: Homo sapiens; method in brief: as §3
[40] = system: Human immunodeficiency virus 1; assay: Inhibition of HIV-1-p24 antigen production in monocyte-macrophages (in vitro anti-HIV-1 activity); type: functional, organism-based
Method in brief: (§10)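 Macrophages from adherent PBMC (10^6/mL, RPMI-1640 with 20% heat-inactivated FCS), 10^5 per well, >95% pure, infected with monocytotropic HTLV-III Ba-L. Antiviral activity read 14 days after infection. […] SI = IC50/EC50. AZT control run in parallel.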

[41] = system: Mus musculus; assay: Area under curve was determined after subcutaneous administration of a dose of 20 mg/kg in mice; type: ADME, organism-based; set-up: dose 20 mg/kg, route subcutaneous; settings: in vivo, sc; method in brief: as §9
[42] = system: Human immunodeficiency virus 1; assay: Inhibition of HIV-1-p24 antigen production in monocyte-macrophages (cytotoxicity of the compound); type: organism-based; method in brief: as §10
[43] = system: C8166; assay: Concentration which produces a 50% survival of HIV-1 infected cells relative to uninfected control C8166 cell (in vitro anti-HIV activity); type: functional, cell-based; settings: Homo sapiens
[44] = system: NIH3T3; assay: as §8; type: functional; settings: Mus musculus, read-out: TC50 (the source's name)
[45] = as §7; settings: read-out: TC50 (the source's name)
[46] = Selectivity index between IC50 of HIV-1-p24 and EC50 of HIV-1-p24 (IC50/EC50); type: functional; method in brief: as §10

| SMILES | Ki [1] [nM] | Ki [2] [nM] | Ki [3] [nM] | Ki [4] [nM] | Ki [5] [nM] | Ki [6] [nM] | EC50 [7] [nM] | SI [8] | EC50 [10] [nM] | EC50 [13] [nM] | SI [14] | IC50 [17] [nM] | further results |
| --- | --- | --- | --- | --- | --- | --- | --- | --- | --- | --- | --- | --- | --- |
| O=c1n(CCNC(=S)Nc2ccc(Br)cn2)c2ccccc2c2ccnn12 | 520 | 100 | 21 | 330 | 15 | 400 | – | – | – | – | – | – | – |
| O=c1c2cccn2c2ncccc2n1CCNC(=S)Nc1ccc(Br)cn1 | 400 | 95 | 250 | 50 | 9 | 130 | 5.2 | 89 | 124 | 124 | >380 | 11000 | CC50 [9]: 690000 nM; EC50 [11]: 15 nM; CC50 [12]: 700000 nM; CC50 [15]: 690000 nM; CC50 [16]: 680000 nM; CC50 [18]: > 2000 nM; EC50 [19]: 50 nM |
| O=c1c2cccn2c2ccc(Cl)cc2n1CCNC(=S)Nc1ccc(Br)cn1 | 240 | 160 | 150 | 20 | 20 | 900 | 1.8 | 123 | – | 61 | >1080 | 7000 | CC50 [20]: 960000 nM; CC50 [21]: 970000 nM; CC50 [22]: 980000 nM; CC50 [23]: 970000 nM; CC50 [18]: > 2000 nM |
| Cc1cn([C@H]2C[C@H](N=[N+]=[N-])[C@@H](CO)O2)c(=O)[nH]c1=O [ZIDOVUDINE] | – | – | – | – | – | – | – | – | – | 400 | – | – | IC50 [24]: > 100000 nM; IC50 [25]: > 1000 nM; SI [26]: >250; SI [27]: 526 |
| O=C(NNc1nc2ccccc2n2cccc12)c1cnccn1 | 2500 | 300 | – | 800 | 190 | 1800 | – | – | 450 | – | – | 18000 | CC50 [28]: 880000 nM; Vd [29]: 3 L/kg; Tmax [30]: 2 h; bioavailability [31]: 45%; EC50 [32]: 98 nM; half-life [33]: 1.4 h; CC50 [34]: 870000 nM; AUC [35]: 21.7 nM hr-1 ml-1; CC50 [36]: 870000 nM; half-life [37]: 1.5 h; CC50 [38]: 860000 nM; EC50 [39]: 140 nM; EC50 [40]: 200 nM; AUC [41]: 48.7 nM hr-1 ml-1; IC50 [42]: 25000 nM; EC50 [43]: 400 nM |
| Cc1cc2nc(OCCNC(=S)Nc3ccc(Br)cn3)c3cccn3c2cc1C | 660 | 500 | 450 | 150 | 220 | 1500 | – | – | – | – | – | – | – |
| O=c1c2cccn2c2ccc(F)cc2n1CC/N=C(\S)Nc1ccc(Br)cn1 | 1000 | 700 | 650 | 40 | 29 | 1200 | 63 | 468 | 66 | 32 | >3170 | 15000 | CC50 [20]: 19000 nM; EC50 [11]: 85 nM; IC50 [25]: > 200000 nM; CC50 [44]: 20000 nM; CC50 [45]: 20000 nM; EC50 [40]: 4 nM; IC50 [42]: 49000 nM; SI [46]: 12200; CC50 [23]: 20000 nM; EC50 [19]: 57 nM |
| CC(C)=CCN1Cc2c(Cl)ccc3[nH]c(=S)n(c23)C[C@@H]1C [TIVIRAPINE] | – | – | – | – | – | – | – | – | – | 30 | – | – | IC50 [24]: 50000 nM; SI [26]: 1670 |
